Published values of several laboratories.
Compare with care: the assays were run in different laboratories.
CDK2: Cyclin-dependent kinase 2 (CDK2, Homo sapiens, UniProt P24941)
CDK2 with cyclin A: Cyclin-dependent kinase 2, with cyclin A (CDK2, Homo sapiens, UniProt P24941)
CDK2 with cyclin E: Cyclin-dependent kinase 2, with cyclin E (CDK2, Homo sapiens, UniProt P24941)

Structure (SMILES)	target	test	conditions	measurement	value
O=C(Nc1cccnn1)N1CC(C/C=C/c2cncc(Oc3ccc(C(F)(F)F)cn3)n2)C1	CDK2	cell-free assay, competition with immobilised ligand	1 µM	remaining binding	100%
COc1cc2c(cc1OC)-c1[nH]nc(Nc3cccc(F)c3)c1C2	CDK2 with cyclin A	cell-free assay	0.5 µM	remaining signal	87.5%
CC(C)c1ccc(NC(=O)c2cccs2)c(-c2nc3ccccc3[nH]c2=O)c1	CDK2 with cyclin E	enzyme activity, inhibitor	1 µM	activity vs control	98%
Cn1c2c(Cl)c(Cl)ccc2c2cn[nH]c(=O)c21	CDK2	thermal stability, DSF	10 µM	ΔTm	0.6 °C
Cc1ccc(C(=O)NCc2ccsc2)cc1C#Cc1cn(C(C)C)c2ncnc(N)c12	CDK2 with cyclin A	enzyme activity, inhibitor	1 µM	activity vs control	94%
Cc1nc(N2CC[C@@H](O)C2)ncc1-c1cc(C(F)(F)F)cc2[nH]ncc12	CDK2	binding, competition with immobilised ligand	1 µM	remaining binding	94%
CC(C)[C@H](CO)Nc1nc(Nc2cccc(Cl)c2)c2ncn(C(C)C)c2n1	CDK2 with cyclin E	cell-free assay	0.5 µM	remaining signal	9.88%
NS(=O)(=O)c1cc(NC(=O)Cc2ccccc2)ccc1Oc1cccc(Cl)c1	CDK2	cell-free assay, competition with immobilised ligand	1 µM	remaining binding	100%
CC(C)(O)[C@H]1CC[C@H](Nc2ccc3ncc(-c4cccc(C(F)(F)F)c4)n3n2)CC1	Cyclin-dependent kinase 2, with cyclin A1 (CDK2, Homo sapiens, UniProt P24941)	enzyme activity, inhibitor	1 µM	remaining activity	78.5%
Cc1sc(C(=O)NC2COC2)cc1-n1cc(NC(=O)Nc2c(F)cccc2Cl)cn1	Cyclin-dependent kinase 2, with cyclin O (CDK2, Homo sapiens, UniProt P24941)	enzyme activity, inhibitor	10 µM	remaining activity	105%
Cc1cc(NC(=O)c2cccc3cc(-c4cccc5[nH]nc(N)c45)ccc23)ccc1F	CDK2 with cyclin E	enzyme activity, inhibitor	0.1 µM	activity vs control	103%
CN(C)C1CCN(CC#Cc2nn(C3CCCC3)c3nc(NCc4ccccc4)ncc23)C1 (stereo not drawn)	CDK2 with cyclin A	enzyme activity, inhibitor, FRET	1 µM	inhibition	9%
Cn1c2c(c3ccc(Cl)c(Cl)c31)C(C#N)C1(CCOCC1)NC2=O (stereo not drawn)	CDK2	thermal stability, DSF	10 µM	ΔTm	0 °C
O=C(Nc1cnn(-c2csc(C(=O)NC3COC3)c2)c1)Nc1ccccc1Cl	CDK2 with cyclin A	enzyme activity, inhibitor	5 µM	remaining activity	93.6%
CS(=O)(=O)c1cc(C2(NC(=O)c3cncc4c3cnn4-c3ccc(F)cc3)CC2)ccn1	CDK2	cell-free assay, competition with immobilised ligand	1 µM	remaining binding	94%
CCC1(CC)NC(=O)c2c(c3ccc(Cl)c(Cl)c3n2C)C1C#N (stereo not drawn)	CDK2	thermal stability, DSF	10 µM	ΔTm	-0.4 °C
COc1cc2c(Nc3ccc(Br)cc3F)ncnc2cc1OCC1CCN(C)CC1	CDK2 with cyclin E	cell-free assay	0.5 µM	remaining signal	101%

Structure (SMILES)	target	test	conditions	measurement	value
Cn1c2c(c3ccc(Cl)c(Cl)c31)C(C#N)C1(CCCC1)NC2=O (stereo not drawn)	CDK2	thermal stability, DSF	10 µM	ΔTm	-0.5 °C
O=C1Cc2c([nH]c3ccc(Br)cc23)-c2ccccc2N1	CDK2 with cyclin E	cell-free assay	0.5 µM	remaining signal	51.9%
CCN1CCC2(CC1)NC(=O)c1c(c3ccc(Cl)c(Cl)c3n1C)C2C#N (racemic)	CDK2	thermal stability, DSF	10 µM	ΔTm	0 °C
N#Cc1c(NC(=O)c2cccc3ccccc23)sc2c1CCCC2	CDK2 with cyclin E	cell-free assay	0.5 µM	remaining signal	89.1%
CN(C(=O)c1ccccc1)c1cc(N(C)c2ccc3c(c2)CCc2ccc(C(=O)NCCN4CCOCC4)cc2C3=O)ccc1F	CDK2	cell-free assay, competition with immobilised ligand	1 µM	remaining binding	96%
O=C1NC(=O)c2cc(Nc3ccc(F)cc3)c(Nc3ccc(F)cc3)cc21	CDK2 with cyclin A	cell-free assay	0.5 µM	remaining signal	95.3%
O=C(Nc1cnn(-c2csc(C(=O)NC3COC3)c2)c1)Nc1c(F)cccc1Cl	Cyclin-dependent kinase 2, with cyclin E2 (CDK2, Homo sapiens, UniProt P24941)	enzyme activity, inhibitor	5 µM	remaining activity	98.9%
CN1CCC2(CC1)NC(=O)c1c(c3ccc(Cl)c(Cl)c3n1C)C2C#N (racemic)	CDK2	thermal stability, DSF	10 µM	ΔTm	0.1 °C
C[C@H](c1ccnc(Nc2nc3ccc(-c4cc(N(C)C)ncn4)cc3[nH]2)c1)N1CCN(C(=O)CC(F)(F)F)CC1	CDK2	cell-free assay, competition with immobilised ligand	0.1 µM	remaining binding	100%
FC(F)(F)Oc1cccc(-c2cnc3ccc(-c4ccncc4)nn23)c1	CDK2 with cyclin A	enzyme activity, inhibitor, radiometric	1 µM	activity vs control	26%
COc1cc(/C=C/C(=O)CC(=O)/C=C/c2ccc(O)c(OC)c2)ccc1O	CDK2 with cyclin A	enzyme activity, inhibitor	1 µM	activity vs control	107%
CCS(=O)(=O)c1cc2cc(C[C@@](O)(CC(C)(C)c3ccc(F)cc3C(N)=O)C(F)(F)F)[nH]c2cn1	CDK2	cell-free assay, competition with immobilised ligand	1 µM	remaining binding	96%
CS(=O)(=O)CCNCc1ccc(-c2ccc3ncnc(Nc4ccc(OCc5cccc(F)c5)c(Cl)c4)c3c2)o1	CDK2 with cyclin E	cell-free assay	0.5 µM	remaining signal	98.8%
CN(c1ccnc(CNc2nc(Nc3ccc4c(c3)CC(=O)N4)ncc2C(F)(F)F)n1)S(C)(=O)=O	CDK2	cell-free assay, competition with immobilised ligand	1 µM	remaining binding	89%
O=C1Nc2ccc(Cl)cc2C1=Cc1cc(Cl)c(O)c(Cl)c1	CDK2 with cyclin E	cell-free assay	0.5 µM	remaining signal	90%
Cc1ccc(NC(=O)c2ccc(C)c(C(F)(F)F)c2)cc1C#Cc1nn(C2CCC(O)CC2)c2ncnc(N)c12 (stereo not drawn)	CDK2 with cyclin E	cell-free assay	10 µM	remaining signal	102%
